Experimental findings from the EternaBench riboswitch data are described below.

What is called apparent Kd is the concentration giving half-maximal binding under the conditions of the assay.

The subject of this series is MS2 coat protein. Nature of the series: apparent Kd, MS2 coat protein; higher = weaker binding; RNA-MaP array. The gist of the method:
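Sequenced DNA templates on an Illumina sequencing chip were transcribed into the designed RNAs. These were incubated at room temperature in Tris-HCl pH 7.5 buffer containing KCl, MgCl2, BSA, DTT, tRNA and Tween20 with fluorescently labeled MS2 coat protein at 1.5 nM to 3 μM, with or without input ligand. Apparent Kd is the median of binding-curve fits per cluster, and designs with fewer than 10 clusters measured were excluded.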

Setting [1] is: designed as: ON switch for flavin mononucleotide, no ligand.
[2] abbreviates: ligand present: flavin mononucleotide, designed as: ON switch for flavin mononucleotide.
Where [3] appears, read: designed as: OFF switch for flavin mononucleotide, no ligand.
Setting [4] is: ligand present: flavin mononucleotide, designed as: OFF switch for flavin mononucleotide.
Setting [5] is: designed as: OFF switch for theophylline, no ligand.
Setting [6] is: ligand present: theophylline, designed as: OFF switch for theophylline.

On to “UAGCAAUGCGAAGGAUAUGUCGCCCUCCCAAGGACAGAAGGUCGGAACUGUUUACAUGAGGAUCACCCAUGUGGUAAUUAACAA”, for which the “apparent Kd” value runs as follows: under setting [1], 21.8 nM; under setting [2], 15.6 nM.

In the case of “GGUGCACAUGAGGAUCACCCAUGUGAGGAUAUGUGAAACGAGCUGAAUGCCAACCAAAACAGAAGGCACAAUGG”, the “apparent Kd” value under setting [3] worked out at 18.3 nM and the “apparent Kd” value under setting [4] was determined as 19 nM.

Regarding “ACAUGAGGAUCACCCAUGUUCUCAAGUAUAAUAGAUAAAUCAAGAAGGGCUAAUCGACCGAAUAAGCAGGAUAUUGUGAUAUGG”, the “apparent Kd” value under setting [3] is 18.3 nM and the “apparent Kd” value under setting [4] was found to be 21.2 nM.

In the case of “GAAGCGUGAGCAGGAUAUUUAGACAUGAGGAUCACCCAUGUGUGCUAACUAGAAUGCAGGUUUUUAAAGAAGGGCUCCUAGAUU”, the “apparent Kd” value was 11.4 nM under setting [1] and 7.11 nM under setting [2].

On to “UCAAUAUGUCGUUGACAUGAGGAUCACCCAUGUACUAACUAGCAGGAUAUCGUGAUUAACCCUACCGAGAAGGGCUGUUGUAUU”, for which the “apparent Kd” value by setting is: under setting [1], 40.7 nM; under setting [2], 34.9 nM.

Regarding “AAAUGUACGAAGAAGGCUCUGCCACUGGCCGAGAGAGGAUAUUCACACAUGAGGAUCACCCAUGUCGAACAAAGUACACAGAGC”, the “apparent Kd” value was 8.43 nM under setting [1] and 7.06 nM under setting [2].

“ACUCGUUAAGGAUAUACUCGGUUUACUUGCAUGUUCGGCGCACAUGAGGAUCACCCAUGUAGAAGGUAAUAUUC”: the “apparent Kd” value runs as follows: under setting [3], 24.6 nM; under setting [4], 27.2 nM.

With “UUUAGUAUCUUAGAUACCAGUUUUGGGUGCUGAACGUCUCACAUGAGGAUCACCCAUGUAAACCCUUGGCAGCUACAUACGUAAA”, the “apparent Kd” value runs as follows: under setting [5], 45.5 nM; under setting [6], 136 nM.

On to “CGUAACCAAGGAUAUACAUGAGGAUCACCCAUGUAUCGGGUCGGUCUGGGUCCAAUAAGUAGAAGGUGGCUGAU”, for which the “apparent Kd” value is, setting by setting: under setting [3], 29.3 nM; under setting [4], 39.7 nM.

“AAAGAAAACGGAGGAUAUAGAAAUCCGAAUCCAAACCCGCCAACAUGAGGAUCACCCAUGUGCUUCUAGAAGGCCGAAUGCUAC”: the “apparent Kd” value came out at 19.8 nM under setting [1] and 17 nM under setting [2].

Consider “GACACCCAAGGAUAUCAAUGAAUCAACAUGAGGAUCACCCAUGUCGUCACCAGAUUAAACUGAGAAGGAGGAGAAA”, for which the “apparent Kd” value reads like this: under setting [3], 11.4 nM; under setting [4], 9.75 nM.

On to “AGACCAUCCUUAGGAUAUGGCUAUCUUAUCAAGCCAGAAGGAAGGGCCUCAUCUAACAUGAGGAUCACCCAUGUGCGCAAGUUU”, for which the “apparent Kd” value turned out to be 81.3 nM under setting [3] and 51.9 nM under setting [4].

Consider “CCAUGAAGAUAGGAUAUAGGUCGAGUUCCCGAACAAGAAGGAUCGACAUGAGGAUCACCCAUGUGCAUCCAUGA”, for which the “apparent Kd” value reads like this: under setting [3], 27.1 nM; under setting [4], 21.1 nM.

Take “CUAAAUUACGCGUAGGAUAUAUUAAAGACUACAUGAGGAUCACCCAUGUCACUUAAACCACGAGAAUAGAAGGACGUAGAAAGAGA”: the “apparent Kd” value by setting is: under setting [1], 8.77 nM; under setting [2], 9.06 nM.

Regarding “GAUUACGGUCUAGGAUAUUGAUUGGCACAUGAGGAUCACCCAUGUCUGUGAGAUCAGCAUACAAGCAAGAAGGAGAUGCGGUCU”, the “apparent Kd” value reads like this: under setting [3], 10.6 nM; under setting [4], 10.9 nM.

For “AGCACAAUAGGAUAUACAUGAGGAUCACCCAUGUAGAAAUUUGGUACCCGGGUGUCUUGUAGAAGGAUAGAAGA”, the “apparent Kd” value under setting [3] was determined as 16.4 nM and the “apparent Kd” value under setting [4] amounted to 15.1 nM.

On to “GAACCUAUAGGAUAUACAUGAGGAUCACCCAUGUAGCCAUCUAUUCGUGGGACUAGGUGUAGAAGGAUAGCAAA”, for which the “apparent Kd” value worked out at 12.7 nM under setting [3] and 11.8 nM under setting [4].

For the sequence “GUAAGCAAGCAAGGAUAUGAUAUAAAUUCGAUAUCAGAAGGUGCCUUUCCUAGUCGAAUACAUGAGGAUCACCCAUGUCAGCAA”, the “apparent Kd” value reads like this: under setting [1], 25.6 nM; under setting [2], 18 nM.

Take “CUUGUAACCUAAGGAUAUGAUUAGGGCAUCACAUGAGGAUCACCCAUGUGGCGUGAUCCGAGCCUUCAGAAGGUAGGGGAGCAU”: the “apparent Kd” value by setting is: under setting [3], 475 nM; under setting [4], 479 nM.

Regarding “GCAUCAUGAACGGCCGCCACUAAGGAAUGAGCGGCUCUUGCGAUACAUGAGGAUCACCCAUGUCUUAGGACCGGGUUCAUUGUCA”, the “apparent Kd” value was 234 nM (designed as: ON switch for tryptophan, no ligand) and 127 nM (ligand present: tryptophan, designed as: ON switch for tryptophan).

“UGUCGCAGGUUAGAUACCAGCGAGGCGCGGGUAAAUGUUCACAUGAGGAUCACCCAUGUUCGCCCUUGGCAGCUAGUAGGCAUAA”: the “apparent Kd” value is 24.2 nM under setting [5] and 100 nM under setting [6].

In the case of “UUUAUUCUCUAUACAUGAGGAUCACCCAUGUCAAUGAUGUGCAGAAGGUGGUUCGGCUGUGACUCCAAGGAUAUGCAGAGAAUU”, the “apparent Kd” value by setting is: under setting [1], 513 nM; under setting [2], 115 nM.

As for “CAUUCGAAGGUGAGGAUAUAGCUACAGUUAAAUGUCUAGAAGGCACAUGAGGAUCACCCAUGUAGGGUCUCUCA”, the “apparent Kd” value was 238 nM under setting [3] and 630 nM under setting [4].

For “UAGGAACAUGAGGAUCACCCAUGUUAGGAUAUCGAGGUAUGGAUUAUCAUGCUGUAAGCGAGAAGGAACGUGUG”, the “apparent Kd” value came to 30.8 nM under setting [3] and 29.6 nM under setting [4].

As for “AAAUAAACCGAGGAUAUUAGAUUAGCAUACGAUUAAGAAGGCGGAACAUGAGGAUCACCCAUGUUGGGAGGUCU”, the “apparent Kd” value under setting [3] is 67.8 nM and the “apparent Kd” value under setting [4] is 211 nM.

As for “UCGAUCAUGUAGAAGGCAUCAGAAACUGGGUGAUGAGGAUAUACGUUAAGACAUGAGGAUCACCCAUGUAAGCAUUGCAAACAC”, the “apparent Kd” value stood at 116 nM under setting [1] and 86.2 nM under setting [2].

In the case of “CGUCGAUAACCACAUGAGGAUCACCCAUGUAAUGUGGUGUGGAGAAGGUCGUGCUAGUUCUAUACGAAGGAUAUCCACGAAUCU”, the “apparent Kd” value by setting is: under setting [3], 124 nM; under setting [4], 98.3 nM.

“CCUCCUCAUCGAGGAUAUUGGGUCUGACCUCCAUUUAGACAUGAGGAUCACCCAUGUAAAGUGUCCAAGAAGGCGAUACCGGGA”: the “apparent Kd” value by setting is: under setting [1], 817 nM; under setting [2], 648 nM.

Turning to “ACCUCGUAAGGAUAUAGAUGCCCGUACACAACAACAGAACUCUAGAAGGUACAUGAGGAUCACCCAUGUUGAUG”, the “apparent Kd” value reads like this: under setting [3], 21.5 nM; under setting [4], 20.9 nM.

For “UAUUGAAUCCUCCCGACAUGAGGAUCACCCAUGUUACCUGCGCAGGAUAUCGUAUGUAUACCCGGCGAGAAGGGCGCUAGCGAG”, the “apparent Kd” value under setting [3] amounted to 213 nM and the “apparent Kd” value under setting [4] amounted to 160 nM.

As for “AAUUAUACAUGAGGAUCACCCAUGUCAAAUAUUGAUAGCUGGCAGGAUAUGAUAGAGACGGAAACUCAGAAGGGCCCGAUGAAC”, the “apparent Kd” value reads like this: under setting [1], 15 nM; under setting [2], 12.6 nM.

In the case of “UGGUUUGUCCAUACAUGAGGAUCACCCAUGUAACACUGGCCCAGAAGGCGAAAAUGGCAGCCAGUCGAGGAUAUGGGCUGUAUG”, the “apparent Kd” value was determined as 59.7 nM under setting [1] and 26.6 nM under setting [2].

For the sequence “CAUUCCAAGGCGGAGGAUAUUCGGAUCGCCACAUGAGGAUCACCCAUGUACGAGUAGUCUGCAACGAAGAAGGCCGUACGUCACCA”, the “apparent Kd” value is 10.5 nM under setting [1] and 6.57 nM under setting [2].

Turning to “AGUUCUGGAGGAUAUACAUCCUCAAUGUCCAACCUGCGGAUACAUGAGGAUCACCCAUGUAGAAGGCCACACAA”, the “apparent Kd” value under setting [3] was determined as 6.53 nM and the “apparent Kd” value under setting [4] came to 9.75 nM.

Take “GACCCACAUGAGGAUCACCCAUGUCAGGAUAUCCGAUCGUCAAAGACCCAAAUAAUUAGGAGAAGGGACAUUAA”: the “apparent Kd” value stood at 15 nM under setting [3] and 15.4 nM under setting [4].

For “CUCUGCUACCGGACUGGUUGGACAUGAGGAUCACCCAUGUACGAGGAUAUACGAAGAAGAACCAGGUAGAAGGCGUUUGGGUAC”, the “apparent Kd” value reads like this: under setting [3], 14.4 nM; under setting [4], 28.1 nM.
